Source: article PMC6745892 (Journal of Medicinal Chemistry, 2019)

Legend:
DAGL-α = target: T1, DAGL-α (Mus musculus, UniProt Q6WQJ1); type: biochemical; conditions: ratio of kinact versus KT109 and DH376
T1 sequence (Q6WQJ1 1-1044): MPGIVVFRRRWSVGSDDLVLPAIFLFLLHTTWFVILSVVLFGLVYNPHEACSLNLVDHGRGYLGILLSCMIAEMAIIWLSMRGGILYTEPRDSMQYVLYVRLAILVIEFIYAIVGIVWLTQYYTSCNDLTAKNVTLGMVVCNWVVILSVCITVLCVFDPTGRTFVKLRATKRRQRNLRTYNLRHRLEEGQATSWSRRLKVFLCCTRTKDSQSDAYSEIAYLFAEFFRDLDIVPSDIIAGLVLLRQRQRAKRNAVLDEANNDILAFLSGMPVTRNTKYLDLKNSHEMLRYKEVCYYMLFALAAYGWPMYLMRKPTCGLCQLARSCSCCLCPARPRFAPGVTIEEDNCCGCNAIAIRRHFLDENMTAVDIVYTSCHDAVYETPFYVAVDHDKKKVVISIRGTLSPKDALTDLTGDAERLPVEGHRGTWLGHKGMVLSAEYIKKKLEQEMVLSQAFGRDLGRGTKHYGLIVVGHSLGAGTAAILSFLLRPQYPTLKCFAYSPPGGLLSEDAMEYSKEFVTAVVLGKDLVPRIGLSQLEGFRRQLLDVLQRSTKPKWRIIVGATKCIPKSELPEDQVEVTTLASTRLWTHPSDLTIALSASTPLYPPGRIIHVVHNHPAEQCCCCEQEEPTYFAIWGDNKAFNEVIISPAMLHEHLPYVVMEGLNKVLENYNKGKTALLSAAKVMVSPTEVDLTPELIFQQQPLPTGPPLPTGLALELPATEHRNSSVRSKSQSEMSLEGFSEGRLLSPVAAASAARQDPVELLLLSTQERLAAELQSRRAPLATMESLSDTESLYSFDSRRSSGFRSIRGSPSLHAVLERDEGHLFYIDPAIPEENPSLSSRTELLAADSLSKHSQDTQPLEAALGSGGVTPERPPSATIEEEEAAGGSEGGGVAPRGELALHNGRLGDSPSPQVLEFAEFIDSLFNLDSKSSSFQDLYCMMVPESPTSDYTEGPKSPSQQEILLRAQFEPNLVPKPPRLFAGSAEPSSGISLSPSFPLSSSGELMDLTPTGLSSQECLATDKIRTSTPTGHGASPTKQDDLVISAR

mDAGL-α = target: T2, mDAGL-α (Mus musculus, UniProt Q6WQJ1); assay: Standard PNP-butyrate surrogate substrate assay; type: biochemical
T2 sequence (Q6WQJ1 1-1044): T1 sequence (Q6WQJ1 1-1044)
Method in brief: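 Membrane fraction of HEK293T cells transiently transfected with mDAGL-α, 0.05 μg/μL final, in 50 mM Hepes pH 7.2. Inhibitor in DMSO preincubated 20 min, then PNP-butyrate added (0.3 mM final; 5% DMSO final). OD 420 nm read after 30 min at 20 °C. Data corrected for 10 μM THL background and normalized to DMSO control. N = 2, n = 2; plates kept if Z′ > 0.6.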

## O=C(N1CCCC[C@@H]1Cc1ccccc1)n1ncc(C(O)(c2ccc(F)cc2)c2ccc(F)cc2)n1 [Compound 1, (R)-(2-Benzylpiperidin-1-yl)(4-(bis(4-fluorophenyl)(hydroxy)methyl)-2H-1,2,3-triazol-2-yl)methanone]
DAGL-α
  inactivation rate (kinact) times higher than for KT109 and DH376: 2–3 times
mDAGL-α
  potency in the standard surrogate substrate assay (in words): low nanomolar

## O=C(N1CCCC[C@@H]1Cc1ccccc1)n1cc(C(O)(c2ccc(F)cc2)c2ccc(F)cc2)nn1 [Compound 2, (R)-(2-Benzylpiperidin-1-yl)(4-(bis(4-fluorophenyl)(hydroxy)methyl)-1H-1,2,3-triazol-1-yl)methanone]
DAGL-α
  inactivation rate (kinact) times higher than for KT109 and DH376: 2–3 times
mDAGL-α
  potency in the standard surrogate substrate assay (in words): low nanomolar
